ChEMBL document CHEMBL1671716, “Antimicrobial susceptibility patterns for recent clinical isolates of anaerobic bacteria in South Korea” (2010)

Tests used:
[1] = test system: Prevotella buccae; assay: Antimicrobial activity against Prevotella buccae assessed as percent resistant isolates after 48 hrs by agar dilution method in presence of 4 ug/ml beta-lactamase inhibitor Tazobactam; assay type: functional, Segatella buccae
How it was run: (§1)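 CLSI agar dilution on recent Korean clinical anaerobe isolates. Inoculum 10^5 CFU per spot by replicator. Plates incubated in an anaerobic chamber at 37°C for 48 h. For piperacillin plus tazobactam, tazobactam was held constant at 4 μg/ml. Resistance and susceptibility rates derived from MICs.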

[2] = test system: Bacteroides ovatus; assay: Antimicrobial activity against Bacteroides ovatus assessed as percent resistant isolates after 48 hrs by agar dilution method in presence of 4 ug/ml beta-lactamase inhibitor Tazobactam; assay type: functional; how it was run: as §1
[3] = test system: Clostridium perfringens; assay: Antimicrobial activity against Clostridium perfringens assessed as percent susceptible isolates after 48 hrs by agar dilution method in presence of 4 ug/ml beta-lactamase inhibitor Tazobactam; assay type: functional; how it was run: as §1
[4] = test system: Bacteroides fragilis; assay: Antimicrobial activity against Bacteroides fragilis assessed as percent resistant isolates after 48 hrs by agar dilution method in presence of 4 ug/ml beta-lactamase inhibitor Tazobactam; assay type: functional; how it was run: as §1
[5] = test system: Anaerococcus prevotii; assay: Antimicrobial activity against Anaerococcus prevotii assessed as percent resistant isolates after 48 hrs by agar dilution method in presence of 4 ug/ml beta-lactamase inhibitor Tazobactam; assay type: functional; how it was run: as §1
[6] = test system: Prevotella intermedia; assay: Antimicrobial activity against Prevotella intermedia after 48 hrs by agar dilution method in presence of 4 ug/ml beta-lactamase inhibitor Tazobactam; assay type: functional
How it was run: (§2)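 CLSI agar dilution (M11-A7); inoculum 10^5 CFU applied by replicator; plates incubated anaerobically 48 h at 37°C. For piperacillin-tazobactam, tazobactam held constant at 4 μg/ml.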

[7] = test system: Bifidobacterium adolescentis; assay: Antimicrobial activity against Bifidobacterium adolescentis assessed as percent resistant isolates after 48 hrs by agar dilution method in presence of 4 ug/ml beta-lactamase inhibitor Tazobactam; assay type: functional; how it was run: as §1
[8] = test system: Bacteroides ovatus; assay: Antimicrobial activity against Bacteroides ovatus assessed as percent susceptible isolates after 48 hrs by agar dilution method in presence of 4 ug/ml beta-lactamase inhibitor Tazobactam; assay type: functional
[9] = test system: Actinomyces israelii; assay: Antimicrobial activity against Actinomyces israelii assessed as percent resistant isolates after 48 hrs by agar dilution method in presence of 4 ug/ml beta-lactamase inhibitor Tazobactam; assay type: functional; how it was run: as §1
[10] = test system: Bacteroides thetaiotaomicron; assay: Antimicrobial activity against Bacteroides thetaiotaomicron after 48 hrs by agar dilution method in presence of 4 ug/ml beta-lactamase inhibitor Tazobactam; assay type: functional
How it was run: (§3)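 MICs by CLSI agar dilution for piperacillin combined with tazobactam, with tazobactam held constant at 4 μg/ml. Clinical anaerobe isolates inoculated at 10^5 CFU by Steers replicator. Plates kept in an anaerobic chamber at 37°C for 48 h.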

[11] = test system: Peptoniphilus asaccharolyticus; assay: Antimicrobial activity against Peptoniphilus asaccharolyticus assessed as percent resistant isolates after 48 hrs by agar dilution method in presence of 4 ug/ml beta-lactamase inhibitor Tazobactam; assay type: functional; how it was run: as §1
[12] = test system: Fusobacterium nucleatum; assay: Antimicrobial activity against Fusobacterium nucleatum after 48 hrs by agar dilution method in presence of 4 ug/ml beta-lactamase inhibitor Tazobactam; assay type: functional; how it was run: as §2
[13] = test system: Schaalia meyeri; assay: Antimicrobial activity against Actinomyces meyeri after 48 hrs by agar dilution method in presence of 4 ug/ml beta-lactamase inhibitor Tazobactam; assay type: functional; how it was run: as §3
[14] = test system: Eubacterium sp.; assay: Antimicrobial activity against Eubacterium sp. assessed as percent resistant isolates after 48 hrs by agar dilution method in presence of 4 ug/ml beta-lactamase inhibitor Tazobactam; assay type: functional; how it was run: as §1
[15] = test system: Clostridioides difficile; assay: Antimicrobial activity against Clostridium difficile assessed as percent susceptible isolates after 48 hrs by agar dilution method in presence of 4 ug/ml beta-lactamase inhibitor Tazobactam; assay type: functional; how it was run: as §2
[16] = test system: Eggerthella lenta; assay: Antimicrobial activity against Eubacterium lentum assessed as percent resistant isolates after 48 hrs by agar dilution method in presence of 4 ug/ml beta-lactamase inhibitor Tazobactam; assay type: functional; how it was run: as §1
[17] = test system: Hoylesella oralis; assay: Antimicrobial activity against Prevotella oralis assessed as percent resistant isolates after 48 hrs by agar dilution method in presence of 4 ug/ml beta-lactamase inhibitor Tazobactam; assay type: functional; how it was run: as §1
[18] = test system: Parabacteroides distasonis; assay: Antimicrobial activity against Bacteroides distasonis assessed as percent resistant isolates after 48 hrs by agar dilution method in presence of 4 ug/ml beta-lactamase inhibitor Tazobactam; assay type: functional; how it was run: as §1
[19] = test system: Peptoniphilus asaccharolyticus; assay: Antimicrobial activity against Peptoniphilus asaccharolyticus assessed as percent susceptible isolates after 48 hrs by agar dilution method in presence of 4 ug/ml beta-lactamase inhibitor Tazobactam; assay type: functional; how it was run: as §2
[20] = test system: Actinomyces naeslundii; assay: Antimicrobial activity against Actinomyces naeslundii assessed as percent resistant isolates after 48 hrs by agar dilution method in presence of 4 ug/ml beta-lactamase inhibitor Tazobactam; assay type: functional; how it was run: as §1
[21] = test system: Peptostreptococcus anaerobius; assay: Antimicrobial activity against Peptostreptococcus anaerobius after 48 hrs by agar dilution method in presence of 4 ug/ml beta-lactamase inhibitor Tazobactam; assay type: functional; how it was run: as §2
[22] = test system: Bacteroides fragilis; assay: Antimicrobial activity against Bacteroides fragilis after 48 hrs by agar dilution method in presence of 4 ug/ml beta-lactamase inhibitor Tazobactam; assay type: functional; how it was run: as §3
[23] = test system: Bacteroides caccae; assay: Antimicrobial activity against Bacteroides caccae assessed as percent susceptible isolates after 48 hrs by agar dilution method in presence of 4 ug/ml beta-lactamase inhibitor Tazobactam; assay type: functional
[24] = test system: Finegoldia magna; assay: Antimicrobial activity against Finegoldia magna assessed as percent resistant isolates after 48 hrs by agar dilution method in presence of 4 ug/ml beta-lactamase inhibitor Tazobactam; assay type: functional; how it was run: as §1
[25] = test system: Bacteroides ovatus; assay: Antimicrobial activity against Bacteroides ovatus after 48 hrs by agar dilution method in presence of 4 ug/ml beta-lactamase inhibitor Tazobactam; assay type: functional; how it was run: as §3

Structure (SMILES): CCN1CCN(C(=O)N[C@@H](C(=O)N[C@@H]2C(=O)N3[C@@H]2SC(C)(C)[C@@H]3C(=O)O)c2ccccc2)C(=O)C1=O [PIPERACILLIN]
- Activity [1]: 0%
- Activity [2]: 7%
- Activity [3]: 100%
- Activity [4]: 2%
- Activity [5]: 0%
- MIC50 [6]: ≤ 0.03 µg/mL
- MIC90 [6]: ≤ 0.03 µg/mL
- Activity [7]: 0%
- Activity [8]: 89%
- Activity [9]: 0%
- MIC50 [10]: 8 µg/mL
- MIC90 [10]: 64 µg/mL
- Activity [11]: 0%
- MIC [12]: 0.03 µg/mL
- MIC50 [13]: 0.5 µg/mL
- MIC90 [13]: 8 µg/mL
- Activity [14]: 0%
- Activity [15]: 100%
- Activity [16]: 0%
- Activity [17]: 0%
- Activity [18]: 7%
- Activity [19]: 100%
- Activity [20]: 0%
- MIC50 [21]: 0.25 µg/mL
- MIC90 [21]: 16 µg/mL
- MIC50 [22]: 1 µg/mL
- MIC90 [22]: 4 µg/mL
- Activity [23]: 89%
- Activity [24]: 0%
- MIC50 [25]: 8 µg/mL
- MIC90 [25]: 64 µg/mL
